# Tests used:
# SRSF protein kinase 1 = SRSF protein kinase 1 (Homo sapiens, UniProt Q96SB4); assay: Inhibition of SRPK1 in human HeLa cells lysate at 2 uM pre incubated for 15 mins followed by ATP acyl phosphate probe addition and measured after 10 mins by LC-MS/MS analysis relative to control; assay type: subcellular; conditions: time 25.0 min
# [1] = molecular target: STE20-like serine/threonine-protein kinase (Homo sapiens, UniProt Q9H2G2); assay: Inhibition of SLK in human HeLa cells lysate pre incubated for 15 mins followed by ADP acyl phosphate probe addition and measured after 10 mins by LC-MS/MS analysis; assay type: subcellular
# STE20-like serine/threonine-protein kinase, sequence (Q9H2G2 whole entry): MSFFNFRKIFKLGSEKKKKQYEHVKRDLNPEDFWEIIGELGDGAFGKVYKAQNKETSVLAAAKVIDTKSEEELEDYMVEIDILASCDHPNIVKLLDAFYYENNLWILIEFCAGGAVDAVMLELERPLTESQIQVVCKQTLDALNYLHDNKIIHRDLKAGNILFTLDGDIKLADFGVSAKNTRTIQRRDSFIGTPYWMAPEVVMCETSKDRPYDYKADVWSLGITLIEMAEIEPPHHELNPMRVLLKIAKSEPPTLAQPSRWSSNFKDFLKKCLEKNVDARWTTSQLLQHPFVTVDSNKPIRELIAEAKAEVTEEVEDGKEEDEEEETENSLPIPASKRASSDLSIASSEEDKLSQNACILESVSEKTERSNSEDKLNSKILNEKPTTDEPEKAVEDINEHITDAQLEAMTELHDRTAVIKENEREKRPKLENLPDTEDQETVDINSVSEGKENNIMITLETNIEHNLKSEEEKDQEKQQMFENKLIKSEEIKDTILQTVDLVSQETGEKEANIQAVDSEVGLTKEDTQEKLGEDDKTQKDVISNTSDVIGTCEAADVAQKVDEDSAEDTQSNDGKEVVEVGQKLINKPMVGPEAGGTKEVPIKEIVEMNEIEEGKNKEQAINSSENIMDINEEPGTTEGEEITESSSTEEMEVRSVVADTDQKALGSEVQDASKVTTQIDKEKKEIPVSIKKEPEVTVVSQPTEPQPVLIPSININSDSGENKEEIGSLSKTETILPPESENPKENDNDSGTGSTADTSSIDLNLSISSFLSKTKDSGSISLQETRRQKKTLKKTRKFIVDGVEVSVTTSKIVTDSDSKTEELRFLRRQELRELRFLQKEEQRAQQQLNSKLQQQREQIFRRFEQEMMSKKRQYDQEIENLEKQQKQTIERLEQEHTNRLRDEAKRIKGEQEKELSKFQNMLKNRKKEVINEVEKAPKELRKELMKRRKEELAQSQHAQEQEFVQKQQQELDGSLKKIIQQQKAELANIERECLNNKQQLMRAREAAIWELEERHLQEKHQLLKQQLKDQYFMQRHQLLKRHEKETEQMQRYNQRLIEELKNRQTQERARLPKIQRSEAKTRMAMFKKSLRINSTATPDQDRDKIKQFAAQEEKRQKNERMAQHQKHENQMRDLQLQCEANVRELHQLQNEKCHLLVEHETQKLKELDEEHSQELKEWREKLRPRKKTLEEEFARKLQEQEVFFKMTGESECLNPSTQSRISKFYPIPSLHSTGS
# [2] = molecular target: T1, Serine/threonine-protein kinase Nek9 (Homo sapiens) (UniProt Q8TD19); assay: Inhibition of NEK9 in human HeLa cells lysate at 10 uM pre incubated for 15 mins followed by ATP acyl phosphate probe addition and measured after 10 mins by LC-MS/MS analysis relative to control; assay type: subcellular; conditions: time 25.0 min
# T1 sequence (whole entry): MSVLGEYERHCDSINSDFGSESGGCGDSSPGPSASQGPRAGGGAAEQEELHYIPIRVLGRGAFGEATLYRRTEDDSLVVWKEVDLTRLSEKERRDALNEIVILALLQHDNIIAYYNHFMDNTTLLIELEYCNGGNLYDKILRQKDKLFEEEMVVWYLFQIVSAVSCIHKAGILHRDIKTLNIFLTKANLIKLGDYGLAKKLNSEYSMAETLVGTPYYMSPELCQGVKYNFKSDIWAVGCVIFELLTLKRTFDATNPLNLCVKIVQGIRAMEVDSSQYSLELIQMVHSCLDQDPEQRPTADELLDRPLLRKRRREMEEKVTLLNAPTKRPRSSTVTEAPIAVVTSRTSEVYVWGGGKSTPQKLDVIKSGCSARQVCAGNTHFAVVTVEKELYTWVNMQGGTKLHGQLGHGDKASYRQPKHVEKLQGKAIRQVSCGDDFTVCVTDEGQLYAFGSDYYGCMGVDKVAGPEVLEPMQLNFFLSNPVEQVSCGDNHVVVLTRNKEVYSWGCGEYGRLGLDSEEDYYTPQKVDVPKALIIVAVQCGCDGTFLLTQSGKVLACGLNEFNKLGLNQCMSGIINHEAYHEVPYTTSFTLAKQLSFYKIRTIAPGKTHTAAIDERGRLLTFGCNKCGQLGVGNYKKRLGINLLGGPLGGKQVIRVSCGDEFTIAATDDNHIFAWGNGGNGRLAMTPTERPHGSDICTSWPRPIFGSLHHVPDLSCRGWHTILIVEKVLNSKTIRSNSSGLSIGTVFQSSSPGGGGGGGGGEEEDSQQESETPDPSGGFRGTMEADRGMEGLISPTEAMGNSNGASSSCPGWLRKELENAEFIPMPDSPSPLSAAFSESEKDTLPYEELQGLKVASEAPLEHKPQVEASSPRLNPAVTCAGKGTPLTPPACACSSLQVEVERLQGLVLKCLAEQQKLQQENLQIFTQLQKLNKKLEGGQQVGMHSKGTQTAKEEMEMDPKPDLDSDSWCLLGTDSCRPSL
# [3] = Plasma concentration in Sprague-Dawley rat at 2 mg/kg, po measured after 8 hrs by LC-MS/MS analysis; assay type: ADME, organism-based
# [4] = molecular target: T2, Serine/threonine-protein kinase ULK3 (Homo sapiens) (UniProt Q6PHR2); assay: Inhibition of ULK3 in human HeLa cells lysate at 10 uM pre incubated for 15 mins followed by ADP acyl phosphate probe addition and measured after 10 mins by LC-MS/MS analysis relative to control; assay type: subcellular; conditions: time 25.0 min
# T2 sequence (whole entry): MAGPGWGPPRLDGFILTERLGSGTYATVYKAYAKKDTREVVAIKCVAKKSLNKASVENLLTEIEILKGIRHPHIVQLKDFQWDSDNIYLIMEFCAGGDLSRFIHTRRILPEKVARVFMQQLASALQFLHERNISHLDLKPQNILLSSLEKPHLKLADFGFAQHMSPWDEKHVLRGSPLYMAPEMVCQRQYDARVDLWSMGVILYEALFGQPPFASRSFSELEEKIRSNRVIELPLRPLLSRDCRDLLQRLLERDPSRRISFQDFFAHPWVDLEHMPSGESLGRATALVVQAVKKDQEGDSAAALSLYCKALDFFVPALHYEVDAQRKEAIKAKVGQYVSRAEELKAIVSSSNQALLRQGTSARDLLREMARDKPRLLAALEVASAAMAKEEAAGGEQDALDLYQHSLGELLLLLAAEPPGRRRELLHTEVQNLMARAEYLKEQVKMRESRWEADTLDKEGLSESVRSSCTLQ
# Ephrin type-A receptor 2 = Ephrin type-A receptor 2 (Homo sapiens, UniProt P29317); assay: Inhibition of EphA2 in human HeLa cells lysate at 2 uM pre incubated for 15 mins followed by ATP acyl phosphate probe addition and measured after 10 mins by LC-MS/MS analysis relative to control; assay type: subcellular; conditions: time 25.0 min
# Ephrin type-A receptor 2, sequence (P29317 whole entry, canonical isoform): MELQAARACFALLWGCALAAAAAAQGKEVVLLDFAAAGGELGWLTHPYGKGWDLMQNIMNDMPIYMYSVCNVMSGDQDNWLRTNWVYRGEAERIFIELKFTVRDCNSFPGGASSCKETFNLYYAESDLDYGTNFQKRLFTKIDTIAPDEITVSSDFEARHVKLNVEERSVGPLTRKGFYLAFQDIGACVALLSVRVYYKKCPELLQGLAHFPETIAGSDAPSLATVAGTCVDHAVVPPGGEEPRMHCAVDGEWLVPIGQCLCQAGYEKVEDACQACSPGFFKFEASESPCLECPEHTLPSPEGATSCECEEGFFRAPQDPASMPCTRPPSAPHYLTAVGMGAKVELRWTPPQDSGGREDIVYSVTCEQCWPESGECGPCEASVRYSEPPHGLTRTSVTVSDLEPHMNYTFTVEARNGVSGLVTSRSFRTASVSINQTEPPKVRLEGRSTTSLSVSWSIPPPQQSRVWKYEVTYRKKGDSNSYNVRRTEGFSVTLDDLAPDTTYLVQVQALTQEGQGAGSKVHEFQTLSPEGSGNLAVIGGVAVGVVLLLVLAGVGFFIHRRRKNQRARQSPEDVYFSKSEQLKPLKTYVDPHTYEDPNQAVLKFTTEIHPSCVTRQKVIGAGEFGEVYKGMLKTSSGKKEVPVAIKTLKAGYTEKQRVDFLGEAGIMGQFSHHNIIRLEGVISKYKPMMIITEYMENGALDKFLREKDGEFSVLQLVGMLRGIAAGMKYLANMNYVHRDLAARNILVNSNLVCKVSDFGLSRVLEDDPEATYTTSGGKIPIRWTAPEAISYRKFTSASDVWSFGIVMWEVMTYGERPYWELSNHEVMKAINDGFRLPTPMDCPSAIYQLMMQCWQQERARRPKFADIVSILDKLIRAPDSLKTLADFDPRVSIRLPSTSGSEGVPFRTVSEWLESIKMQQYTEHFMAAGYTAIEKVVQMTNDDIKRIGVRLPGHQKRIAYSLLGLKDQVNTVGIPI
# [5] = molecular target: Glycogen synthase kinase-3 beta (Homo sapiens, UniProt P49841); assay: Inhibition of GSK3B isoform 2 in human HeLa cells lysate pre incubated for 15 mins followed by ATP acyl phosphate probe addition and measured after 10 mins by LC-MS/MS analysis; assay type: subcellular
# Glycogen synthase kinase-3 beta, sequence (P49841 whole entry, the tested form may be a part, canonical isoform): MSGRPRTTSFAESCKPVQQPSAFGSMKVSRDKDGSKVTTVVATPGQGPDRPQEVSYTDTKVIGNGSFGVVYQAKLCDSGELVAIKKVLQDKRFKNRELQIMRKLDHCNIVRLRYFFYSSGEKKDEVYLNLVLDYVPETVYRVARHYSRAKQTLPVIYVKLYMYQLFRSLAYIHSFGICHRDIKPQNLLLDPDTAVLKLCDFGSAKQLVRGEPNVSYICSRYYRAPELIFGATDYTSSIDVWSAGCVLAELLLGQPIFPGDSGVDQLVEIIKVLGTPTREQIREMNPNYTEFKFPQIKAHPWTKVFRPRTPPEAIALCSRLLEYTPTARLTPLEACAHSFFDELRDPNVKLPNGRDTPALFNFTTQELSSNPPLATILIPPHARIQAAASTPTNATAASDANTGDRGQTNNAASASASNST
# [6] = molecular target: Phosphatidylinositol 4-phosphate 3-kinase C2 domain-containing subunit beta (Homo sapiens, UniProt O00750); assay: Inhibition of PIK3C2B in human HeLa cells lysate at 2 uM pre incubated for 15 mins followed by ATP acyl phosphate probe addition and measured after 10 mins by LC-MS/MS analysis relative to control; assay type: subcellular; conditions: time 25.0 min
# Phosphatidylinositol 4-phosphate 3-kinase C2 domain-containing subunit beta, sequence (O00750 whole entry, the tested form may be a part): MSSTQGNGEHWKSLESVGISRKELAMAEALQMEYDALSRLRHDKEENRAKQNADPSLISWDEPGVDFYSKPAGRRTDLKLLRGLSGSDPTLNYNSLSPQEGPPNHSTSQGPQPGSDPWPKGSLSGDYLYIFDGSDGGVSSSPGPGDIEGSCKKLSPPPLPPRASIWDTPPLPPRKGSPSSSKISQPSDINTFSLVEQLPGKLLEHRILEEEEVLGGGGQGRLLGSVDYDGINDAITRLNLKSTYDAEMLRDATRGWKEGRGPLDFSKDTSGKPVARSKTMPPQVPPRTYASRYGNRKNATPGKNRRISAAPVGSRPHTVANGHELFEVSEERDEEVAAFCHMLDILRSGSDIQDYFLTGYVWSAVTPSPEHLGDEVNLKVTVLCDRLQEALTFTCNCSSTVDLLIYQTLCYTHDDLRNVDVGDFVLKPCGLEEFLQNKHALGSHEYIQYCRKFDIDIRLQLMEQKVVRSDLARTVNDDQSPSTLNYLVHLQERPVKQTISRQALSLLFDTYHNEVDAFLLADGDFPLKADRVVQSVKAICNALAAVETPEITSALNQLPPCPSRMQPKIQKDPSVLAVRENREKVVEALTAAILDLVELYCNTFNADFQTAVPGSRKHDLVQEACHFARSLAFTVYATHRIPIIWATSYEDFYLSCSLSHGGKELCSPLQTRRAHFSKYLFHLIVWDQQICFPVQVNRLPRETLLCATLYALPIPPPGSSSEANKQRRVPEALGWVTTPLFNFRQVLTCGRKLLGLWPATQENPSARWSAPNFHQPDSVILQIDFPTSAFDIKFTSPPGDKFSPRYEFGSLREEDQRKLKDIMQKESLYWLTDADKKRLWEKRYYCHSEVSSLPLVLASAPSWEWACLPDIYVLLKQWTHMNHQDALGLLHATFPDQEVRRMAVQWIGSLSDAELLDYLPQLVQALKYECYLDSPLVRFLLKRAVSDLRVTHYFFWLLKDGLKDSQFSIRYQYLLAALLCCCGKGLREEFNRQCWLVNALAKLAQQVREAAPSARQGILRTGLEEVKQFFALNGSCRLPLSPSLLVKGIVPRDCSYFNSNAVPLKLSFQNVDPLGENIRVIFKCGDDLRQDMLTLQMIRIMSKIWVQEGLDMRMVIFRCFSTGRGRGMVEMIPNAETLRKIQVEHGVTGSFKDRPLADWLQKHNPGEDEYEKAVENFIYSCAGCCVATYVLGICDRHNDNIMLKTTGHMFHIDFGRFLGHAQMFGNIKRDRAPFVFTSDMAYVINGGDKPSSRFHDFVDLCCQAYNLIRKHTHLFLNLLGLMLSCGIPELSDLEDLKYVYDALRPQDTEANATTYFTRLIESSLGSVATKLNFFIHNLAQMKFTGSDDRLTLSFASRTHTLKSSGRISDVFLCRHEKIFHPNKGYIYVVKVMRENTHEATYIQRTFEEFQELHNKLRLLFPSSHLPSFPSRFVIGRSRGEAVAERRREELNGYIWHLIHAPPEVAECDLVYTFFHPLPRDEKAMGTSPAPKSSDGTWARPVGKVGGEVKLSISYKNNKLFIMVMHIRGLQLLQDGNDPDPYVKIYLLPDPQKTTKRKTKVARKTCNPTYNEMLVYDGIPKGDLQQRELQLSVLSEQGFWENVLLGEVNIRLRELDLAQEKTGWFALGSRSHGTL
# [7] = molecular target: Cyclin-dependent kinase 2 (Homo sapiens, UniProt P24941); assay: Inhibition of CDK2 in human HeLa cells lysate at 2 uM pre incubated for 15 mins followed by ATP acyl phosphate probe addition and measured after 10 mins by LC-MS/MS analysis relative to control; assay type: subcellular; conditions: time 25.0 min
# Outline: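 KiNativ profiling in HeLa lysate (5 mg/mL total protein). Lysate incubated 15 min with inhibitor at 50, 10, 2, 0.8 or 0 μM. ATP or ADP acylphosphate probe then added (5 μM final) and reacted 10 min. Reaction stopped with urea and analysed by targeted MS, using up to four fragment ions per kinase peptide-probe conjugate. % inhibition taken against untreated lysate. Run in duplicate.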
# [8] = Inhibition of PCTAIRE2/3 in human HeLa cells lysate at 10 uM pre incubated for 15 mins followed by ADP acyl phosphate probe addition and measured after 10 mins by LC-MS/MS analysis relative to control; conditions: 25 min, condition cancer
# [9] = Inhibition of PCTAIRE2/ICK in human HeLa cells lysate at 50 uM pre incubated for 15 mins followed by ADP acyl phosphate probe addition and measured after 10 mins by LC-MS/MS analysis relative to control; conditions: 25 min, condition cancer
# [10] = molecular target: Serine/threonine-protein kinase WNK1 (Homo sapiens, UniProt Q9H4A3); assay: Inhibition of Wnk1 in human HeLa cells lysate pre incubated for 15 mins followed by ATP acyl phosphate probe addition and measured after 10 mins by LC-MS/MS analysis; assay type: subcellular
# SRSF protein kinase 1, sequence (Q96SB4 whole entry): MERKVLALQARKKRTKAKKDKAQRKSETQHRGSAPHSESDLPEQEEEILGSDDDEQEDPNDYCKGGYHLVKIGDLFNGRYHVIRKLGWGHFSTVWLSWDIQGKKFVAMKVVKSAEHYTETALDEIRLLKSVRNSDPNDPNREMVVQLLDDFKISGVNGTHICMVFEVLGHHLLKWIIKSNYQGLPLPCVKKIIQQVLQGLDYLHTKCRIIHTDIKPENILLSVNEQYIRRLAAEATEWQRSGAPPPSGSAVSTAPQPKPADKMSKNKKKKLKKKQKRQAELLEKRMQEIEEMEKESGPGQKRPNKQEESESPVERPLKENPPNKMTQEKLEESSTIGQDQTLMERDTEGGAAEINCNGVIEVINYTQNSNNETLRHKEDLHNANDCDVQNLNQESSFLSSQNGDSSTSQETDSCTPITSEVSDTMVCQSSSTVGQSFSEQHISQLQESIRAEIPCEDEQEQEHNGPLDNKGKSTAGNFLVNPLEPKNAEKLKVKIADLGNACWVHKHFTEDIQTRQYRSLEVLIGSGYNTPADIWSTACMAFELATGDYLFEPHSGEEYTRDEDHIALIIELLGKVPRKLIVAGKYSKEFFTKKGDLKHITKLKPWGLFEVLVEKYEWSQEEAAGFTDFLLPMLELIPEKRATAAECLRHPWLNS
smiles,measurement,setting,value
CCOc1cc(N2CCC(O)CC2)ccc1Nc1ncc2c(n1)N(C)c1ccccc1C(=O)N2C,inhibition,SRSF protein kinase 1,-2%
same,IC50,[1],> 50 µM
same,inhibition,[2],-7.3%
same,concentration at 8 h,[3],34 nM
same,inhibition,[4],1.2%
same,inhibition,Ephrin type-A receptor 2,-7.6%
same,IC50,[5],> 50 µM
same,inhibition,[6],26.1%
same,inhibition,[7],2%
same,inhibition at 10 µM,[8],-4.4%
same,inhibition at 50 µM,[9],4.1%
same,IC50,[10],> 50 µM

# From ChEMBL document CHEMBL5661979, “Pharmacological inhibition of BMK1 suppresses tumor growth through promyelocytic leukemia protein” (Cancer Cell, 2010)
